Activity calls are given as the source filed them. No cut-off for these calls is given here.
Columns and labels:
[1] = biological target: T1, Cannabinoid receptor 1 (Homo sapiens, UniProt P21554); assay: biochemical; type: cell-based, HEK293
[2] = biological target: Cannabinoid receptor 2 (Homo sapiens, UniProt P34972); assay: Displacement of [3H]CP-55940 from human recombinant CB2R expressed in HEK293 cells; type: cell-based
[3] = species on record: Homo sapiens; assay: Selectivity ratio of IC50 for human recombinant CB2R to IC50 for human recombinant CB1R
In short: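 hCB1- or hCB2-transfected HEK 293 stable clones; purified membranes (0.2-8 μg) incubated with 0.75 nM [3H]CP-55,940 plus test compound in 50 mM Tris-HCl, 5 mM MgCl2, 1 mM EDTA, 0.3% BSA, pH 7.4, 1.5 h at 30 °C. Nonspecific binding with 1 μM CP-55,940. Filtration, bound radioactivity counted; IC50 by nonlinear regression. Mean ± SD of at least three independent experiments.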

[4] = biological target: T1, Cannabinoid receptor 1; type: cell-based, HEK293
[5] = system: Mus musculus; assay: Induction of weight loss in diet induced obesity C57BL/6 mouse model at 10 mg/kg, po qd relative to control; type: functional
In short: (§1)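 DIO mice, weight-matched into groups (n = 8/group), given vehicle (10% DMSO/10% Tween 80/80% H2O) or compound by oral gavage once daily for 29 days. Food intake and body weight recorded daily. Read-out is cumulative percentage body-weight change versus vehicle, reported as mean ± standard error.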

[6] = system: Brain; assay: Drug level in brain of diet-induced obesity C57BL/6 mouse model at 10 mg/kg, po; type: ADME, organism-based; design: dose 10 mg/kg, route oral; details: in vivo
[7] = system: Mus musculus; assay: Induction of weight loss in po dosed diet induced obesity C57BL/6 mouse model assessed as minimum effective dose after 29 days; type: functional
In short: as §1

[8] = system: Mus musculus; assay: Induction of weight loss in diet induced obesity C57BL/6 mouse model at 1 mg/kg, po after 29 days relative to control; type: functional
In short: as §1

[9] = system: Brain; assay: Drug level in brain of diet-induced obesity C57BL/6 mouse model at 1 mg/kg, po; type: ADME, organism-based; design: dose 1 mg/kg, route oral; details: in vivo
[10] = system: Rattus norvegicus; assay: Suppression of food intake in Wistar rat spontaneously feeding model at 3 mg/kg, po after 6 hrs
[11] = system: Mus musculus; assay: Reduction of food intake in diet induced obesity C57BL/6 mouse model at 0.03 mg/kg, po after 29 days; type: functional, organism-based; design: dose 0.03 mg/kg
In short: (§2)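 Weight-matched DIO mice (n = 8/group) gavaged once daily with compound or vehicle (10% DMSO/10% Tween 80/80% H2O) for 29 days. Food consumed and body weight measured daily. Mean ± standard error.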

[12] = system: Mus musculus; assay: Reduction of food intake in diet induced obesity C57BL/6 mouse model at 0.3 mg/kg, po after 29 days; type: functional, organism-based; design: dose 0.3 mg/kg
In short: as §2

[13] = system: Mus musculus; assay: Reduction of food intake in diet induced obesity C57BL/6 mouse model at 0.1 mg/kg, po after 29 days; type: functional, organism-based; design: dose 0.1 mg/kg
In short: as §2

[14] = system: Mus musculus; assay: Induction of weight loss in diet induced obesity C57BL/6 mouse model at 0.03 mg/kg, po after 29 days relative to control; type: functional
In short: as §1

[15] = system: Mus musculus; assay: Induction of weight loss in diet induced obesity C57BL/6 mouse model at 0.1 mg/kg, po after 29 days relative to control; type: functional
In short: as §1

[16] = system: Mus musculus; assay: Induction of weight loss in diet induced obesity C57BL/6 mouse model at 0.3 mg/kg, po after 29 days relative to control; type: functional
In short: as §1

[17] = system: Brain; assay: Drug level in brain of diet-induced obesity C57BL/6 mouse model at 0.3 mg/kg, po; type: ADME, organism-based; design: dose 0.3 mg/kg, route oral; details: in vivo
[18] = system: Rattus norvegicus; assay: Induction of weight loss in diet induced obesity Wistar rat model at 0.1 mg/kg, po qd after 29 days relative to control; type: functional
[19] = system: Rattus norvegicus; assay: Induction of weight loss in diet induced obesity Wistar rat model at 0.3 mg/kg, po qd after 29 days relative to control; type: functional
[20] = system: Rattus norvegicus; assay: Suppression of food intake in Wistar rat spontaneously feeding model at 0.3 mg/kg, po after 6 hrs

Cannabinoid receptor 2, sequence (P34972 whole entry): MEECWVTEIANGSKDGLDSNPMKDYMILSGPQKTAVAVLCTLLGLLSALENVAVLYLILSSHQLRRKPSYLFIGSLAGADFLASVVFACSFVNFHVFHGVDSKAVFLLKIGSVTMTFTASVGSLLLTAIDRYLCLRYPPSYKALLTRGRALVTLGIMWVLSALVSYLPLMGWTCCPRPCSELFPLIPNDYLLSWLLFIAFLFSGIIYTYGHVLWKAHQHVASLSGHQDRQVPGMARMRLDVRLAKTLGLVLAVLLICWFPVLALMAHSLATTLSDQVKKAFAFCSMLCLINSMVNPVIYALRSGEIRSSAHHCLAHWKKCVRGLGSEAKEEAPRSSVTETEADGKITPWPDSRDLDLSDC
T1 sequence (P21554 whole entry): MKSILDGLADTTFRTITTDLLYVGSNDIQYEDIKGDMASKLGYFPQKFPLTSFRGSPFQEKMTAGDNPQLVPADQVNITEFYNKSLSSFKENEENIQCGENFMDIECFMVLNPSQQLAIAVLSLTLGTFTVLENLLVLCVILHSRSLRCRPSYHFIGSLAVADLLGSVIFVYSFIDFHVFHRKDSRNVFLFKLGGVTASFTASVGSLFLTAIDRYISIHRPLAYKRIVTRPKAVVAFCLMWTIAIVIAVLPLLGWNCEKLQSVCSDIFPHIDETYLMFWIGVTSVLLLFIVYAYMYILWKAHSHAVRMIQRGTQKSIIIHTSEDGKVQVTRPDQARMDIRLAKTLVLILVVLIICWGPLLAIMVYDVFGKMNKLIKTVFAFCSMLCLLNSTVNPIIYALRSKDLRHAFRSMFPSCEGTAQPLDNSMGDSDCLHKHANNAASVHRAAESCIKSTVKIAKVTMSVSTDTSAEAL

IC50 [1] [µM]	IC50 [2] [µM]	Ratio IC50 [3]	SMILES	further results
1.11	4.76	4	CCCCN1C(c2nn(-c3ccc(Cl)cc3Cl)c(-c3ccc(Cl)cc3)c2C)=NC(=O)C1(C)C	–
0.0336	3.25	97	Cc1c(C2=NC(C)(C)C(=O)N2C)nn(-c2ccc(Cl)cc2Cl)c1-c1ccc(Cl)cc1	–
0.212	1.06	5	COc1ccc(-c2c(C)c(C3=NC(=O)C(C)(C)N3C)nn2-c2ccc(Cl)cc2Cl)cc1	–
0.0474	1.1	23	Cc1c(C2=NC(=O)C(C)(C)N2C)nn(-c2ccc(Cl)cc2Cl)c1-c1ccc(Br)cc1	–
0.197	5.13	26	Cc1c(C2=NC(=O)C(C)(C)N2Cc2ccccc2)nn(-c2ccc(Cl)cc2Cl)c1-c1ccc(Cl)cc1	–
0.249	2.88	12	C=CCN1C(c2nn(-c3ccc(Cl)cc3Cl)c(-c3ccc(Cl)cc3)c2C)=NC(=O)C1(C)C	–
0.0129	2.74	213	CCc1c(C2=NC(=O)C(C)(C)N2C)nn(-c2ccc(Cl)cc2Cl)c1-c1ccc(Cl)cc1	EC50 [4]: 0.0098 µM
0.0159	3.97	250	Cc1c(C2=NC(=O)C(C)(C)N2C)nn(-c2ccc(Cl)cc2Cl)c1-c1ccc(C(F)(F)F)cc1	EC50 [4]: 0.081 µM
0.0534	3.5	66	Cc1c(C2=NC(C)(C)C(=O)N2)nn(-c2ccc(Cl)cc2Cl)c1-c1ccc(Cl)cc1	–
0.0547	0.487	9	Cc1c(C2=NC(=O)C(C)(C)N2C)nn(-c2ccc(Cl)cc2Cl)c1-c1ccc(Cl)cc1	–
0.0439	0.822	19	CN1C(c2nn(-c3ccc(Cl)cc3Cl)c(-c3ccc(Cl)cc3)c2C2CC2)=NC(=O)C1(C)C	–
0.0425	1.57	37	CN1C(c2nn(-c3ccc(Cl)cc3Cl)c(-c3ccc(Cl)cc3)c2Br)=NC(=O)C1(C)C	–
0.107	1.17	11	CCN1C(c2nn(-c3ccc(Cl)cc3Cl)c(-c3ccc(Cl)cc3)c2C)=NC(=O)C1(C)C	–
0.854	5.51	7	CCCN1C(c2nn(-c3ccc(Cl)cc3Cl)c(-c3ccc(Cl)cc3)c2C)=NC(=O)C1(C)C	–
0.0063	0.901	143	Cc1c(C2=NC(=S)C(C)(C)N2C)nn(-c2ccc(Cl)cc2Cl)c1-c1ccc(Cl)cc1	EC50 [4]: 0.0085 µM

Continued, compound first:

SMILES	IC50 [1] [µM]	IC50 [2] [µM]	Ratio IC50 [3]	further results
CCc1c(C2=NC3(CCCC3)C(=O)N2)nn(-c2ccc(Cl)cc2Cl)c1-c1ccc(Cl)cc1	0.0146	1.37	94	–
CCc1c(C2=NC3(CCCCC3)C(=O)N2)nn(-c2ccc(Cl)cc2Cl)c1-c1ccc(Cl)cc1	0.0123	0.497	40	–
CCc1c(C2=NC(=O)C(C)(C)N2C)nn(-c2ccc(Cl)cc2Cl)c1-c1ccc(Br)cc1	0.0163	0.768	47	–
CCc1c(C2=NC(C)(C)C(=O)N2C)nn(-c2ccc(Cl)cc2Cl)c1-c1ccc(Cl)cc1	0.0338	4.33	128	EC50 [4]: 0.0655 µM
CCc1c(C2=NC3(CCC3)C(=O)N2)nn(-c2ccc(Cl)cc2Cl)c1-c1ccc(Cl)cc1	0.0228	3.18	139	EC50 [4]: 0.0123 µM
Cc1c(C(=O)NC(=O)C(C)(C)N(C)C)nn(-c2ccc(Cl)cc2Cl)c1-c1ccc(Cl)cc1	0.0829	–	35	–
CN1C(c2cc(-c3ccc(Cl)cc3)n(-c3ccc(Cl)cc3Cl)n2)=NC(=O)C1(C)C	0.325	7.95	24	–
Cc1c(C(=O)NN2CCCCC2)nn(-c2ccc(Cl)cc2Cl)c1-c1ccc(Cl)cc1 [RIMONABANT]	–	–	–	Activity [5]: 23.8%; Drug uptake [6]: 113 ng/g
Cc1c(C2=NC(=O)C(C)(C)N2C2CC2)nn(-c2ccc(Cl)cc2Cl)c1-c1ccc(Cl)cc1	0.0952	1.95	21	–
CCc1c(C2=NC(C)(C)C(=O)N2)nn(-c2ccc(Cl)cc2Cl)c1-c1ccc(Cl)cc1	0.0326	10.3	314	EC50 [4]: 0.0202 µM; MED [7]: 0.1 mg/kg; Activity [8]: 27.4%; Drug uptake [9]: 1118 ng/g; Activity [10]: Active
CCc1c(C2=NC(=S)C(C)(C)N2C)nn(-c2ccc(Cl)cc2Cl)c1-c1ccc(Cl)cc1	0.012	4.75	396	EC50 [4]: 0.0051 µM; MED [7]: 0.03 mg/kg; Activity [11]: Active; Activity [12]: Active; Activity [13]: Active; Activity [14]: 14.7%; Activity [15]: 19.4%; Activity [16]: 25.4%; Drug uptake [17]: 243 ng/g; Activity [18]: 5.1%; Activity [19]: 9.5%; Activity [20]: Active
